Data on ten compounds can be found in paper PMC7614232 (Organic & biomolecular chemistry, 2022).

The target of assay [1] is T1, GMIIb (Golgi α-mannosidase) (Drosophila melanogaster, UniProt Q9VF33).
T1 sequence (Q9VF33 31-1249): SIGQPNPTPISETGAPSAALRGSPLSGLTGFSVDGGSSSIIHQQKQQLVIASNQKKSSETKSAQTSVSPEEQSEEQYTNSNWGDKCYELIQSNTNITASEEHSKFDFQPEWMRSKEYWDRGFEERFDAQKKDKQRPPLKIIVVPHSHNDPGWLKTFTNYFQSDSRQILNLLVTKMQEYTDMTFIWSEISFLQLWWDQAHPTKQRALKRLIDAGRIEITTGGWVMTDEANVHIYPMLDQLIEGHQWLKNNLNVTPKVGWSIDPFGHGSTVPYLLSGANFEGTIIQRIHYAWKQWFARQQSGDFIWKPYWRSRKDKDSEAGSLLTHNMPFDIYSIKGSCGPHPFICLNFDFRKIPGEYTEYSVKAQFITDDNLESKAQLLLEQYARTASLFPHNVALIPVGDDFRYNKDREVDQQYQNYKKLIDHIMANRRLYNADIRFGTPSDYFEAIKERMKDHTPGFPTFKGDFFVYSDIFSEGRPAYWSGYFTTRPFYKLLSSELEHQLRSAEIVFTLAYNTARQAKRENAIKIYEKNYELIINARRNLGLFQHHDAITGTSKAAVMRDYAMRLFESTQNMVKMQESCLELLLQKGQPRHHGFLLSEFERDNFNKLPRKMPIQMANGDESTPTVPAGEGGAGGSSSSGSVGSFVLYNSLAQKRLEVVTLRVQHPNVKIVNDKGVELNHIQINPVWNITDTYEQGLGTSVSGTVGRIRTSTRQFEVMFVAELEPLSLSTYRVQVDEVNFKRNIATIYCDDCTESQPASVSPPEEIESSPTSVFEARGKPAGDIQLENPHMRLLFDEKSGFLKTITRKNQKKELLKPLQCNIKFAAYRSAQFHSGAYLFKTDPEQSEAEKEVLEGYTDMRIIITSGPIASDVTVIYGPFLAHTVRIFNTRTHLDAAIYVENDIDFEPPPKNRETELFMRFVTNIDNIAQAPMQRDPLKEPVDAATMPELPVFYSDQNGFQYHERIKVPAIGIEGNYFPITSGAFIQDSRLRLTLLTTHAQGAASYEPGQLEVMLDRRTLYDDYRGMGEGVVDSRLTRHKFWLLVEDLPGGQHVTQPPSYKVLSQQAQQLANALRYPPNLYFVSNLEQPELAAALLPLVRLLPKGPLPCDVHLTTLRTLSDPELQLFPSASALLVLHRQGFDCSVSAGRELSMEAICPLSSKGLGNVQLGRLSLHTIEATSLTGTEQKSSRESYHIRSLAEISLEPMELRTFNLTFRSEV
Put plainly: α-mannosidase inhibition assay with pNP-Man, GMIIb. The format is biochemical. The note with it: for SI^a = IC50(LManII)/IC50(GMIIb): selectivity index.

Assay [2] addresses T2, JBMan (Jack bean α-mannosidase) (Canavalia ensiformis, UniProt C0HJB3).
T2 sequence (C0HJB3 1-981): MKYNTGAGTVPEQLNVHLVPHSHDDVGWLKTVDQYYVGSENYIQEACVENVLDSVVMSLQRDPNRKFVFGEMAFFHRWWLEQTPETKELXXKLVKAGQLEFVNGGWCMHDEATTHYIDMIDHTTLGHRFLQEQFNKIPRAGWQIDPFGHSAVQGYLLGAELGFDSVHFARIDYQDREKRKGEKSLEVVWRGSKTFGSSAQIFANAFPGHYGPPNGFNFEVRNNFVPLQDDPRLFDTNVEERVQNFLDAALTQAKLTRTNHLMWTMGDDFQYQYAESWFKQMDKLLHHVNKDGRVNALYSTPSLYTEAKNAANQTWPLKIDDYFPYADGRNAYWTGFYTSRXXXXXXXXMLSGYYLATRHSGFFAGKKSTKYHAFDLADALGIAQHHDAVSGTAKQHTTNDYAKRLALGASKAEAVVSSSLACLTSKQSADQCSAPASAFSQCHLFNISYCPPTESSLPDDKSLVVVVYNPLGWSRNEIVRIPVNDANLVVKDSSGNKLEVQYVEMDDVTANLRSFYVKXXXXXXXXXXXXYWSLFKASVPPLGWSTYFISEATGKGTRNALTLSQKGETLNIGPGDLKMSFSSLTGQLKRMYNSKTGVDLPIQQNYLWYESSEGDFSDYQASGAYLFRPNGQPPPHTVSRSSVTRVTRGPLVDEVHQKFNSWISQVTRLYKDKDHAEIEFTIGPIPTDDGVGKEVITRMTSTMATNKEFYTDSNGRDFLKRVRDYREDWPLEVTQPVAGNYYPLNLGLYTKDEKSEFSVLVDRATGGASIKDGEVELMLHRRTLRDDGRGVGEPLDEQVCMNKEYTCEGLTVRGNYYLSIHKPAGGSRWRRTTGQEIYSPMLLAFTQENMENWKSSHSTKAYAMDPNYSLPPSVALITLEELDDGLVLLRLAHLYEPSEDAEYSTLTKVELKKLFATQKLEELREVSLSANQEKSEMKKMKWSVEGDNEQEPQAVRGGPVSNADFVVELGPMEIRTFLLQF
Put plainly: α-mannosidase inhibition assay with pNP-Man, JBMan. In kind it is biochemical. Summed up: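 Commercial jack bean α-mannosidase (0.05 μg protein) in 50 mM acetate buffer, pH 5.0. Compound taken from a 50 mM DMSO solution, diluted in water, and preincubated with enzyme 5 min at rt. pNP-Man was added and the reaction ran 1-2 h at 37 °C. Stopped with 0.5 M sodium carbonate; p-nitrophenol read at 405 nm. […] Three independent experiments in duplicate.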

Setting [3] is: read-out: IC50 GMIIb, 2 mM pNP-Man, pH 6.0.
The mark [4] stands for this setting: read-out: Ki GMIIb, Dixon plots, pNP-Man 0.5-4 mM, pH 6.0.
The mark [5] stands for this setting: read-out: IC50 JBMan, 2 mM pNP-Man, pH 5.0.
The mark [6] stands for this setting: read-out: Ki JBMan, Dixon plots, pNP-Man 0.5-4 mM, pH 5.0.

Where two headings read alike, the source gives them in different places.

The IC50 is the midpoint of a concentration-inhibition curve. As to `OC[C@@H]1[C@H](O)[C@H](O)CN1Cc1ccccc1` [Compound 4, N-Benzyl-1,4-dideoxy-1,4-imino-d-lyxitol], the IC50 in assay [1] stood at 11 ± 1.3 µM; in assay [2], 1080 ± 185 µM. Also, in assay [1], the “SI^a = IC50(LManII)/IC50(GMIIb)” value is on record as 61.
As usually defined, the Ki is the dissociation constant of the complex between target and ligand, obtained from inhibition or displacement. Consider `Cl.N=C(N)NCc1ccc(CN2C[C@@H](O)[C@@H](O)[C@H]2CO)cc1` [Compound 9, 1,4-Dideoxy-N-4-guanidinomethylbenzyl-1,4-imino-d-lyxitol hydrochloride], for which the concentration for half-maximal inhibition (IC50) is 2.4 ± 0.1 µM in assay [1] (setting [3]) and 115 ± 6.7 µM in assay [2] (setting [5]). Further, the Ki in assay [1] (setting [4]) was determined as 0.83 µM; in assay [2] (setting [6]), 52.4 µM. Further, in assay [1], the “SI^a = IC50(LManII)/IC50(GMIIb)” value was 142.
Regarding `OCC1C(O)C(O)CN1Cc1ccc(I)cc1` (stereo not drawn) [Compound 16, 1,4-Dideoxy-1,4-imino-N-4-iodobenzyl-d-lyxitol], the half-maximal inhibitory concentration (IC50) is 4.4 ± 0.2 µM in assay [1] (setting [3]) and 940 ± 24 µM in assay [2] (setting [5]). In addition, in assay [1], the “SI^a = IC50(LManII)/IC50(GMIIb)” value turned out to be 105.
With `OC[C@@H]1[C@H](O)[C@H](O)CN1Cc1ccc2ccccc2c1` [Compound 17, 1,4-Dideoxy-1,4-imino-N-(naphthalen-2-ylmethyl)-d-lyxitol], the IC50 in assay [1] (setting [3]) worked out at 7.6 ± 1.1 µM; in assay [1] (read-out: IC50 GMIIb, 2 mM pNP-Man, pH 6.0, listed as N-2-naphtylmethyl) it was 2.4 µM; in assay [2] (setting [5]), 1950 ± 250 µM. Moreover, the “SI^a = IC50(LManII)/IC50(GMIIb)” value in assay [1] was 111.
Turning to `OCC1C(O)C(O)CN1CCc1cccc2ccccc12` (stereo not drawn) [Compound 18, 1,4-Dideoxy-1,4-imino-N-(2-(naphthalen-1-yl)ethyl)-d-lyxitol], the IC50 in assay [1] (setting [3]) was found to be 0.45 ± 0.08 µM; in assay [2] (setting [5]), 18 ± 1.7 µM. Also, the Ki in assay [1] (setting [4]) came out at 0.16 µM; in assay [1] (read-out: Ki(GMIIb)) it was 0.15 µM; in assay [2] (setting [6]), 6.5 µM. The “SI^a = IC50(LManII)/IC50(GMIIb)” value in assay [1] came to 27.
With `OC[C@@H]1[C@H](O)[C@H](O)CN1CC1CCCCC1` [Compound 19, N-Cyclohexylmethyl-1,4-dideoxy-1,4-imino-d-lyxitol], in assay [1], the IC50 was 3.5 ± 0.3 µM and the “SI^a = IC50(LManII)/IC50(GMIIb)” value is reported as 54. In addition, the IC50 in assay [2] came to 1290 ± 113 µM.
Turning to `OC[C@@H]1[C@H](O)[C@H](O)CN1CC1CCOCC1` [Compound 20], the IC50 in assay [1] (setting [3]) worked out at 15.5 ± 0.5 µM; in assay [2] (setting [5]) it was 2550 ± 63 µM. Also, in assay [1], the “SI^a = IC50(LManII)/IC50(GMIIb)” value is listed as 63.
Regarding `CCCCCCCCCCCCN1C[C@@H](O)[C@@H](O)[C@H]1CO` [Compound 21, 1,4-Dideoxy-N-dodecyl-1,4-imino-d-lyxitol], the IC50 was 0.4 ± 0.05 µM in assay [1] and 20.3 ± 4.4 µM in assay [2]. The “SI^a = IC50(LManII)/IC50(GMIIb)” value in assay [1] is 30.
On to `Cl.N=C(N)NCCCCCCCCCCN1C[C@@H](O)[C@@H](O)[C@H]1CO` [Compound 25, 1,4-Dideoxy-N-(10-guanidinodecyl)-1,4-imino-d-lyxitol hydrochloride], for which the half-inhibitory concentration (IC50) in assay [1] is 0.45 ± 0.1 µM; in assay [2], 8.3 ± 1.2 µM. In addition, the “SI^a = IC50(LManII)/IC50(GMIIb)” value in assay [1] came to 18.
With `Cl.N=C(N)CCCCCCCCCN1C[C@@H](O)[C@@H](O)[C@H]1CO` [Compound 26, N-(9-amidinononyl)-1,4-dideoxy-1,4-imino-d-lyxitol hydrochloride], in assay [1], half-maximal inhibition (IC50) was put at 0.19 ± 0.02 µM, the Ki is 0.04 µM and the “SI^a = IC50(LManII)/IC50(GMIIb)” value amounted to 35. In assay [2], this compound displayed an IC50 of 4.7 ± 1.2 µM and a Ki of 1.4 µM.
